From ChEMBL document CHEMBL5247578, “Effective synthesis of benzimidazoles-imidazo[1,2-a]pyrazine conjugates: A comparative study of mono-and bis-benzimidazoles for antitumor activity” (Eur J Med Chem, 2019)

Key:
[1] = system: MCF7; assay: Antiproliferative activity against human MCF7 cells assessed as cell growth inhibition at 10 uM incubated for 48 hrs by sulforhodamine B assay relative to control; assay type: functional
How it was run: (§1)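 NCI-60 single-dose screen at 10^-5 M. Cells grown in RPMI 1640 with 5% FBS and 2 mM L-glutamine, plated at 5,000–40,000 cells/well, and preincubated 24 h. Drug (DMSO stock) added and incubated 48 h at 37 °C, 5% CO2. Adherent cells fixed with cold TCA, stained with 0.4% SRB in 1% acetic acid, dye solubilized in 10 mM trizma base, A515 read. Percent growth taken against time-zero and untreated control.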

[2] = system: NCI-H23; assay: Antiproliferative activity against human NCI-H23 cells assessed as cell growth inhibition at 10 uM incubated for 48 hrs by sulforhodamine B assay relative to control; assay type: functional; how it was run: as §1
[3] = system: SN12C; assay: Antiproliferative activity against human SN12C cells assessed as cell growth inhibition at 10 uM incubated for 48 hrs by sulforhodamine B assay relative to control; assay type: functional; how it was run: as §1
[4] = system: KM12; assay: Antiproliferative activity against human KM12 cells assessed as cell growth inhibition at 10 uM incubated for 48 hrs by sulforhodamine B assay relative to control; assay type: functional; how it was run: as §1
[5] = system: NCI-H226; assay: Antiproliferative activity against human NCI-H226 cells assessed as cell growth inhibition at 10 uM incubated for 48 hrs by sulforhodamine B assay relative to control; assay type: functional; how it was run: as §1
[6] = system: UACC-62; assay: Antiproliferative activity against human UACC-62 cells assessed as cell growth inhibition at 10 uM incubated for 48 hrs by sulforhodamine B assay relative to control; assay type: functional; how it was run: as §1
[7] = system: UO-31; assay: Antiproliferative activity against human UO-31 cells assessed as cell growth inhibition at 10 uM incubated for 48 hrs by sulforhodamine B assay relative to control; assay type: functional; how it was run: as §1
[8] = system: SR; assay: Antiproliferative activity against human SR cells assessed as cell growth inhibition at 10 uM incubated for 48 hrs by sulforhodamine B assay relative to control; assay type: functional; how it was run: as §1
[9] = system: U-251; assay: Antiproliferative activity against human U-251 cells assessed as cell growth inhibition at 10 uM incubated for 48 hrs by sulforhodamine B assay relative to control; assay type: functional; how it was run: as §1
[10] = system: HOP-92; assay: Antiproliferative activity against human HOP-92 cells assessed as cell growth inhibition at 10 uM incubated for 48 hrs by sulforhodamine B assay relative to control; assay type: functional
How it was run: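 NCI-60 one-dose prescreen at 10^-5 M. Cells grown in RPMI 1640 with 5% FBS and 2 mM glutamine, preincubated 24 h, then exposed 48 h at 37 °C. Adherent lines TCA-fixed, SRB-stained, A515 read. Growth percent relative to time-zero and control; negative values mean cell kill.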

[11] = system: NCI-H522; assay: Antiproliferative activity against human NCI-H522 cells assessed as cell growth inhibition at 10 uM incubated for 48 hrs by sulforhodamine B assay relative to control; assay type: functional; how it was run: as §1
[12] = system: OVCAR-3; assay: Antiproliferative activity against human OVCAR-3 cells assessed as cell growth inhibition at 10 uM incubated for 48 hrs by sulforhodamine B assay relative to control; assay type: functional; how it was run: as §1
[13] = system: SF-268; assay: Antiproliferative activity against human SF-268 cells assessed as cell growth inhibition at 10 uM incubated for 48 hrs by sulforhodamine B assay relative to control; assay type: functional; how it was run: as §1
[14] = system: ACHN; assay: Antiproliferative activity against human ACHN cells assessed as cell growth inhibition at 10 uM incubated for 48 hrs by sulforhodamine B assay relative to control; assay type: functional
How it was run: (§2)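 Single-dose NCI-60 prescreen at 10^-5 M. Cells in RPMI 1640 with 5% FBS and 2 mM L-glutamine, seeded 5,000–40,000 cells/well with 24 h preincubation, then drug exposure for 48 h at 37 °C under 5% CO2. Growth read by SRB staining of TCA-fixed cells at 515 nm against time-zero and untreated controls. Negative growth values denote cell kill.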

[15] = system: LOX IMVI; assay: Antiproliferative activity against human LOX IMVI cells assessed as cell growth inhibition at 10 uM incubated for 48 hrs by sulforhodamine B assay relative to control; assay type: functional; how it was run: as §1
[16] = system: Hs-578T; assay: Antiproliferative activity against human Hs-578T cells assessed as cell growth inhibition at 10 uM incubated for 48 hrs by sulforhodamine B assay relative to control; assay type: functional; how it was run: as §1
[17] = system: 786-0; assay: Antiproliferative activity against human 786-0 cells assessed as cell growth inhibition at 10 uM incubated for 48 hrs by sulforhodamine B assay relative to control; assay type: functional; how it was run: as §2
[18] = system: RXF 393; assay: Antiproliferative activity against human RXF 393 cells assessed as cell growth inhibition at 10 uM incubated for 48 hrs by sulforhodamine B assay relative to control; assay type: functional; how it was run: as §1
[19] = system: SK-MEL-2; assay: Antiproliferative activity against human SK-MEL-2 cells assessed as cell growth inhibition at 10 uM incubated for 48 hrs by sulforhodamine B assay relative to control; assay type: functional; how it was run: as §1
[20] = system: MDA-MB-468; assay: Antiproliferative activity against human MDA-MB-468 cells assessed as cell growth inhibition at 10 uM incubated for 48 hrs by sulforhodamine B assay relative to control; assay type: functional; how it was run: as §1
[21] = system: SK-MEL-5; assay: Antiproliferative activity against human SK-MEL-5 cells assessed as cell growth inhibition at 10 uM incubated for 48 hrs by sulforhodamine B assay relative to control; assay type: functional; how it was run: as §1
[22] = system: HT-29; assay: Antiproliferative activity against human HT-29 cells assessed as cell growth inhibition at 10 uM incubated for 48 hrs by sulforhodamine B assay relative to control; assay type: functional; how it was run: as §1
[23] = system: NCI/ADR-RES; assay: Antiproliferative activity against human NCI/ADR-RES cells assessed as cell growth inhibition at 10 uM incubated for 48 hrs by sulforhodamine B assay relative to control; assay type: functional; how it was run: as §1
[24] = system: CCRF-CEM; assay: Antiproliferative activity against human CCRF-CEM cells assessed as cell growth inhibition at 10 uM incubated for 48 hrs by sulforhodamine B assay relative to control; assay type: functional; how it was run: as §2
[25] = system: PC-3; assay: Antiproliferative activity against human PC-3 cells assessed as cell growth inhibition at 10 uM incubated for 48 hrs by sulforhodamine B assay relative to control; assay type: functional; how it was run: as §1
[26] = system: NCI-H460; assay: Antiproliferative activity against human NCI-H460 cells assessed as cell growth inhibition at 10 uM incubated for 48 hrs by sulforhodamine B assay relative to control; assay type: functional; how it was run: as §1
[27] = n-Octanol/phosphate buffer partition coefficient, logP of the compound at pH 7.4 incubated for 85 mins by shake-flask method; assay type: physicochemical
How it was run: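 Octanol–water partition by shake-flask: n-octanol with 0.15 M phosphate buffer pH 7.4 at 10:1 volumes. Buffer-phase absorbance read before mixing, then shaken 50 min and centrifuged at 2500 rpm for 35 min. Buffer absorbance read again; P = (Ai−Af)/Af × Vw/Vo.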

[28] = system: M14; assay: Antiproliferative activity against human M14 cells assessed as cell growth inhibition at 10 uM incubated for 48 hrs by sulforhodamine B assay relative to control; assay type: functional; how it was run: as §1
[29] = system: SW-620; assay: Antiproliferative activity against human SW620 cells assessed as cell growth inhibition at 10 uM incubated for 48 hrs by sulforhodamine B assay relative to control; assay type: functional; how it was run: as §1
[30] = system: SF-295; assay: Antiproliferative activity against human SF-295 cells assessed as cell growth inhibition at 10 uM incubated for 48 hrs by sulforhodamine B assay relative to control; assay type: functional; how it was run: as §1
[31] = system: MDA-MB-435; assay: Antiproliferative activity against human MDA-MB-435 cells assessed as cell growth inhibition at 10 uM incubated for 48 hrs by sulforhodamine B assay relative to control; assay type: functional; how it was run: as §1

Row | Compound | inhibition at 10 µM [1] | inhibition at 10 µM [2] | inhibition at 10 µM [3] | inhibition at 10 µM [4] | inhibition at 10 µM [6] | inhibition at 10 µM [7] | inhibition at 10 µM [8] | inhibition at 10 µM [11] | inhibition at 10 µM [12] | inhibition at 10 µM [13] | inhibition at 10 µM [14] | inhibition at 10 µM [15] | inhibition at 10 µM [16] | inhibition at 10 µM [17] | inhibition at 10 µM [19] | inhibition at 10 µM [21] | inhibition at 10 µM [22] | inhibition at 10 µM [23] | inhibition at 10 µM [24] | inhibition at 10 µM [25] | also measured
1 | Brc1cn2ccnc2c(-c2ccc3ncn(C4CCCCC4)c3c2)n1 | 47.6% | 10.2% | 6.47% | 67.7% | 19.8% | 37.6% | 26.8% | 16.2% | 15.8% | 17.1% | 11.5% | 15.2% | 16.1% | 10% | 10.2% | 13.4% | 5.21% | 8.82% | 7.68% | 17.2% | inhibition at 10 µM [5]: 22.5%; inhibition at 10 µM [9]: 1.5%; inhibition at 10 µM [10]: 30.7%; inhibition at 10 µM [18]: 5.58%; inhibition at 10 µM [20]: 44.4%
2 | COc1ccccc1-c1cn2ccnc2c(-c2ccc3ncn(C4CCCCC4)c3c2)n1 | 8.4% | 2.79% | 7.73% | 3.58% | 25.1% | 24% | 26.3% | 22.2% | 6.57% | 8.04% | 4.48% | 5.13% | 15.8% | 12.3% | 12.1% | 8.94% | 11.1% | 0.06% | 17.4% | 43.1% | inhibition at 10 µM [26]: 9.62%; logD at 1.417 h [27]: 1.72; inhibition at 10 µM [5]: 25.7%; inhibition at 10 µM [9]: 21%; inhibition at 10 µM [28]: 1.12%; inhibition at 10 µM [10]: 47.8%; inhibition at 10 µM [29]: 3.4%; inhibition at 10 µM [18]: 0.95%; inhibition at 10 µM [20]: 14.6%; inhibition at 10 µM [30]: 9.76%
3 | c1ccc(Cn2cnc3ccc(-c4nc(-c5cccc6ccccc56)cn5ccnc45)cc32)cc1 | 29.2% | 10.4% | 5.62% | 11% | 12.9% | 31.3% | 12.4% | 29.3% | 1.44% | 10.3% | 12.3% | 16.5% | 5.98% | 12.4% | 16.9% | 9.69% | 18.6% | 5.83% | 6.22% | 31.4% | inhibition at 10 µM [26]: 3.8%; logD at 1.417 h [27]: 2; inhibition at 10 µM [9]: 5.53%; inhibition at 10 µM [28]: 4.41%; inhibition at 10 µM [10]: 42.5%; inhibition at 10 µM [30]: 8.22%
4 | c1cn2cc(-c3ccc4c(c3)ncn4C3CCCCC3)nc(-c3ccc4ncn(C5CCCCC5)c4c3)c2n1 | 19.1% | 20.5% | 20.5% | 30.6% | 29.3% | 25.6% | 50% | 28.5% | 3.05% | 18.4% | 5.48% | 25.9% | 23.6% | 25.8% | 13.7% | 36.8% | 58.2% | 27% | 46.1% | 45% | inhibition at 10 µM [26]: 11.9%; logD at 1.417 h [27]: 1.9; inhibition at 10 µM [5]: 18.8%; inhibition at 10 µM [9]: 38.7%; inhibition at 10 µM [28]: 6.98%; inhibition at 10 µM [31]: 7.38%; inhibition at 10 µM [18]: 37.4%; inhibition at 10 µM [20]: 14.9%; inhibition at 10 µM [30]: 50.6%
5 | c1ccc2c(-c3cn4ccnc4c(-c4ccc5ncn(C6CCCCC6)c5c4)n3)cccc2c1 | 13% | 4.32% | 11.7% | 11.1% | 16.7% | 23% | 6.92% | 19.3% | 2.38% | 7.84% | 6.49% | 7.43% | 3.62% | 6.33% | 2.3% | 4.06% | 4.11% | 4.43% | 17.5% | 36.5% | inhibition at 10 µM [26]: 3.61%; logD at 1.417 h [27]: 1.44; inhibition at 10 µM [5]: 9.45%; inhibition at 10 µM [29]: 5.34%; inhibition at 10 µM [20]: 10.4%; inhibition at 10 µM [30]: 6.34%
6 | Cc1cccc(-c2cn3ccnc3c(-c3ccc4ncn(Cc5ccccc5)c4c3)n2)c1 | 22.2% | 9.09% | 4.72% | 22.1% | 2.46% | 41.7% | 11% | 28.4% | 13.9% | 7.22% | 12.4% | 14.8% | 8.47% | 21.4% | 6.34% | 10.1% | 42% | 12.1% | 21.1% | 24.8% | inhibition at 10 µM [26]: 10.1%; logD at 1.417 h [27]: 2.16; inhibition at 10 µM [5]: 1.18%; inhibition at 10 µM [9]: 19.4%; inhibition at 10 µM [10]: 28.7%; inhibition at 10 µM [31]: 0.94%; inhibition at 10 µM [18]: 2.01%; inhibition at 10 µM [20]: 16.6%; inhibition at 10 µM [30]: 14.3%
